Values after ≈ are worked out from the molar mass of the structure shown. Values belong to the compound of their own block, whether it stands above or below them. Active and inactive are the calls of the source. The rule behind the calls is not given here.
Experiments:
1A9 [1] = test: In vitro cytotoxicity evaluated against human ovarian cancer (1A9 cell line); assay type: functional; settings: read-out: ED50 (the source's name)
How it was run: (§1)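 SRB assay on human tumour cell lines. Absorbance read at 562 nm and compared with untreated cells. ED50 is the concentration giving a 50% reduction in absorbance.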

1A9 [2] = test: In vitro percent inhibition evaluated against human ovarian cancer (1A9 cell line) at >20 ug/mL; assay type: functional
How it was run: (§2)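 Same SRB cytotoxicity assay, absorbance at 562 nm versus untreated cells. Value is the percentage inhibition at the concentration tested.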

A549 [3] = test: In vitro cytotoxicity evaluated against human lung cancer (A549 cell line); assay type: functional; settings: read-out: ED50 (the source's name); how it was run: as §1
A549 [4] = test: In vitro percent inhibition evaluated against human lung cancer (A549 cell line) at >20 ug/mL; assay type: functional; how it was run: as §2
HOS [5] = test: In vitro percent inhibition evaluated against human bone carcinoma (HOS cell line) at >20 ug/mL; assay type: functional; how it was run: as §2
HOS [6] = test: In vitro cytotoxicity evaluated against human bone carcinoma (HOS cell line); assay type: functional; settings: read-out: ED50 (the source's name); how it was run: as §1
KB [7] = test: In vitro percent inhibition evaluated against human epidermoid nasopharynx carcinoma (KB cell line) at >20 ug/mL; assay type: functional; how it was run: as §2
KB [8] = test: In vitro cytotoxicity evaluated against human epidermoid nasopharynx carcinoma (KB cell line); assay type: functional; settings: read-out: ED50 (the source's name); how it was run: as §1
MCF7 [9] = test: In vitro percent inhibition evaluated against human breast cancer (MCF-7 cell line) at >20 ug/mL; assay type: functional; how it was run: as §2
MCF7 [10] = test: In vitro cytotoxicity evaluated against human breast cancer (MCF-7 cell line); assay type: functional; settings: read-out: ED50 (the source's name); how it was run: as §1
SK-MEL-2 [11] = test: In vitro cytotoxicity evaluated against human melanoma cancer (SKMEL-2 cell line); assay type: functional; settings: read-out: ED50 (the source's name); how it was run: as §1
SK-MEL-2 [12] = test: In vitro percent inhibition evaluated against human melanoma cancer (SKMEL-2 cell line) at >20 ug/mL; assay type: functional; how it was run: as §2
U-87 MG [13] = test: In vitro cytotoxicity evaluated against human glioblastoma carcinoma (U87-MG cell line); assay type: functional, U-87MG ATCC; settings: read-out: ED50 (the source's name); how it was run: as §1
U-87 MG [14] = test: In vitro percent inhibition evaluated against human glioblastoma carcinoma (U87-MG cell line) at >20 ug/mL; assay type: functional, U-87MG ATCC; how it was run: as §2
Tubulin alpha chain = Tubulin alpha chain (Sus scrofa, UniProt P02550); test: Inhibitory concentration required against tubulin polymerization determined using tubulin assay; assay type: functional
How it was run: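 Tubulin polymerization assay. IC50 is the concentration that inhibits extent of assembly by 50% after 20 min at 26 °C. At least two independent experiments per compound.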

A549 [15] = test: In vitro cytotoxicity evaluated against human lung cancer (A549 cell line); NA is not active; assay type: functional, cell-based; how it was run: as §1
U-87 MG [16] = test: In vitro cytotoxicity evaluated against human glioblastoma carcinoma (U87-MG cell line); NA is not active; assay type: functional, cell-based; settings: U-87MG ATCC; how it was run: as §1
HOS [17] = test: In vitro cytotoxicity evaluated against human bone carcinoma (HOS cell line); NA is not active; assay type: functional, cell-based; how it was run: as §1
1A9 [18] = test: In vitro cytotoxicity evaluated against human ovarian cancer (1A9 cell line); NA is not active; assay type: functional, cell-based; how it was run: as §1
KB [19] = test: In vitro cytotoxicity evaluated against human epidermoid nasopharynx carcinoma (KB cell line); NA is not active; assay type: functional, cell-based; how it was run: as §1

Sequence of Tubulin alpha chain (P02550 whole entry, looked up): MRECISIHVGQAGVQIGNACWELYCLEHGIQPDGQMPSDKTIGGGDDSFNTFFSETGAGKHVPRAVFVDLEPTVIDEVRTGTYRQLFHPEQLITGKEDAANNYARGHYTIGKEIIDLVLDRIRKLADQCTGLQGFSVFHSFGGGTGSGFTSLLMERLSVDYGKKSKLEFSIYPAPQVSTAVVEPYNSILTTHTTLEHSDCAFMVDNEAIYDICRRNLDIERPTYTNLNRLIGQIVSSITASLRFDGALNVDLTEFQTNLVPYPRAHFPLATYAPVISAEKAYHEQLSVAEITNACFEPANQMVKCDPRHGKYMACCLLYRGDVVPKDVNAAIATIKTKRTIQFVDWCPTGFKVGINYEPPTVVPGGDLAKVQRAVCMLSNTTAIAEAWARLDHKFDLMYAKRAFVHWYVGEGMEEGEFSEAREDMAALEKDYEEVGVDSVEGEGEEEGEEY

- IC50 (Tubulin alpha chain): 10 µM
Compound: O=C(O)Cc1ccc2c(O)cc(-c3ccccc3F)nc2c1
- EC50 (1A9 [1]): > 20 µg/mL
- Inhibition (1A9 [2]): 15%
- EC50 (A549 [3]): > 20 µg/mL
- Inhibition (A549 [4]): 21%
- ED50 (HOS [17]): inactive
- Inhibition (KB [7]): 8%
- EC50 (KB [8]): > 20 µg/mL
- Inhibition (MCF7 [9]): 13%
- EC50 (MCF7 [10]): > 20 µg/mL
- EC50 (SK-MEL-2 [11]): > 20 µg/mL
- Inhibition (SK-MEL-2 [12]): 14%
- ED50 (U-87 MG [16]): inactive

- IC50 (Tubulin alpha chain): > 40 µM
Compound: O=C(O)Cc1cccc2c(O)cc(-c3ccccc3F)nc12
- EC50 (1A9 [1]): 0.02 µg/mL (≈ 0.0673 µM)
- EC50 (A549 [3]): 0.06 µg/mL (≈ 0.202 µM)
- EC50 (HOS [6]): 0.04 µg/mL (≈ 0.135 µM)
- EC50 (KB [8]): 0.03 µg/mL (≈ 0.101 µM)
- EC50 (MCF7 [10]): 0.12 µg/mL (≈ 0.404 µM)
- EC50 (SK-MEL-2 [11]): 0.05 µg/mL (≈ 0.168 µM)
- EC50 (U-87 MG [13]): 0.07 µg/mL (≈ 0.235 µM)

- IC50 (Tubulin alpha chain): > 40 µM
Compound: O=C(O)Cc1cccc2nc(-c3ccccc3F)cc(O)c12
- ED50 (1A9 [18]): inactive
- EC50 (A549 [3]): > 20 µg/mL
- Inhibition (A549 [4]): 8%
- ED50 (HOS [17]): inactive
- Inhibition (MCF7 [9]): 7%
- ED50 (KB [19]): inactive
- EC50 (MCF7 [10]): > 20 µg/mL
- EC50 (SK-MEL-2 [11]): > 20 µg/mL
- Inhibition (SK-MEL-2 [12]): 9%
- ED50 (U-87 MG [16]): inactive

The next lines start with the compound.

Compound: O=C(O)Cc1ccc2nc(-c3ccccc3F)cc(O)c2c1
- EC50 (1A9 [1]): > 20 µg/mL
- Inhibition (1A9 [2]): 37%
- EC50 (A549 [3]): > 20 µg/mL
- Inhibition (A549 [4]): 24%
- Inhibition (HOS [5]): 15%
- EC50 (HOS [6]): > 20 µg/mL
- Inhibition (KB [7]): 36%
- EC50 (KB [8]): > 20 µg/mL
- Inhibition (MCF7 [9]): 16%
- EC50 (MCF7 [10]): > 20 µg/mL
- EC50 (SK-MEL-2 [11]): > 20 µg/mL
- Inhibition (SK-MEL-2 [12]): 17%
- EC50 (U-87 MG [13]): > 20 µg/mL
- Inhibition (U-87 MG [14]): 9%
- IC50 (Tubulin alpha chain): 5.2 µM

Compound: COC(=O)Cc1cccc2c(O)cc(-c3ccccc3)nc12
- EC50 (1A9 [1]): > 20 µg/mL
- Inhibition (1A9 [2]): 30%
- ED50 (A549 [15]): inactive
- Inhibition (HOS [5]): 7%
- EC50 (HOS [6]): > 20 µg/mL
- Inhibition (KB [7]): 8%
- EC50 (KB [8]): > 20 µg/mL
- Inhibition (MCF7 [9]): 15%
- EC50 (MCF7 [10]): > 20 µg/mL
- EC50 (SK-MEL-2 [11]): > 20 µg/mL
- Inhibition (SK-MEL-2 [12]): 12%
- ED50 (U-87 MG [16]): inactive
- IC50 (Tubulin alpha chain): 30 µM

Compound: O=C(O)Cc1cccc2c(O)cc(-c3ccccc3)nc12
- EC50 (1A9 [1]): 0.04 µg/mL (≈ 0.143 µM)
- EC50 (A549 [3]): 0.11 µg/mL (≈ 0.394 µM)
- EC50 (HOS [6]): 0.07 µg/mL (≈ 0.251 µM)
- EC50 (KB [8]): 0.04 µg/mL (≈ 0.143 µM)
- EC50 (MCF7 [10]): 0.44 µg/mL (≈ 1.58 µM)
- EC50 (SK-MEL-2 [11]): 0.06 µg/mL (≈ 0.215 µM)
- EC50 (U-87 MG [13]): 0.12 µg/mL (≈ 0.43 µM)
- IC50 (Tubulin alpha chain): > 40 µM

Compound: COC(=O)Cc1cccc2c(O)cc(-c3ccccc3F)nc12
- EC50 (1A9 [1]): 7.5 µg/mL (≈ 24.1 µM)
- EC50 (A549 [3]): > 10 µg/mL
- Inhibition (A549 [4]): 22%
- Inhibition (HOS [5]): 18%
- EC50 (HOS [6]): > 10 µg/mL
- Inhibition (KB [7]): 29%
- EC50 (KB [8]): > 10 µg/mL
- Inhibition (MCF7 [9]): 14%
- EC50 (MCF7 [10]): > 10 µg/mL
- EC50 (SK-MEL-2 [11]): > 10 µg/mL
- Inhibition (SK-MEL-2 [12]): 11%
- ED50 (U-87 MG [16]): inactive
- IC50 (Tubulin alpha chain): 5.5 µM

Source: ChEMBL document CHEMBL1136183, “Antitumor agents. Part 226: synthesis and cytotoxicity of 2-phenyl-4-quinolone acetic acids and their esters” (Bioorg Med Chem Lett, 2003)
